Screens deposited in PubChem by Johns Hopkins Ion Channel Center.
RGS4 act: potentiators or activators of RGS4; B-score at 10 µM; HEK293 M3R/inducible RGS4, carbachol calcium flux Fluo4; stronger effect = lower value; hit rate 0.92% among 310,000;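 active means B-score of the integrated calcium signal more than 4 SD below the library mean, with starting fluorescence not abnormally high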;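 further: negative B-score means reduced calcium response which marks RGS4 activation or potentiation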
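Detection: kinetic calcium fluorescence imaging with Fluo4-AM dye, 2 µM / Material: HEK293 cells with stable M3R and inducible RGS4 / Schedule: recording 10 s baseline at 1 Hz, 100 s post-agonist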
MrgX1 antag: blocks BAM8-22 activation of human MrgX1 receptor; Q96LB2; MRGX1-HEK293 calcium flux, Fluo-4, BAM8-22 antagonism; stronger effect = lower value; B-score at 10 µM; hit rate 1.3% among 310,000; AID 588676;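 active means calcium-response B-score plate-corrected more than 3 library SD below zero, starting fluorescence within 5 deviations, no agonist response on first addition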;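 further: peak minus trough fluorescence over baseline after final BAM8-22 challenge near maximal dose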
Target sequence (Q96LB2 whole entry, looked up): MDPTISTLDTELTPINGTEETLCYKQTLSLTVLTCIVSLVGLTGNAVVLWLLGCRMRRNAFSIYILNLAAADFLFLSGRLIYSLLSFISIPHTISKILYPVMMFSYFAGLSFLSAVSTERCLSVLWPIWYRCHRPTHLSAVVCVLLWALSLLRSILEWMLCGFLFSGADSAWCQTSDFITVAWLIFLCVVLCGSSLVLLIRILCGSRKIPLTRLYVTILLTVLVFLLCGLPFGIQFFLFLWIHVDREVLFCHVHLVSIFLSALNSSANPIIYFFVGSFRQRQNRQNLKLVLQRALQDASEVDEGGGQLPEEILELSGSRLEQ
MrgX1 agonist: agonists of human MrgX1 receptor | Q96LB2 | hit rate 0.44% among 310,000 | MrgX1-HEK293 cells, Fluo-4 calcium fluorescence, agonist mode; stronger effect = higher value | AID 588627 | B-score at 10 µM;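 active means calcium response B-score plate-corrected fluorescence ratio at least 3 library SD, with starting fluorescence B-score inside 5 SD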
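Material: MrgX1-expressing HEK293 cells / Dosing: compound as first of three additions / Incubation: overnight seeding, then 1 h dark dye loading / Signal: Fluo-4 NW calcium fluorescence / Evaluation: B-scored fluorescence response ratio / Benchmarks: positive and negative control wells on each plate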
RGS4 inh: inhibitors of human RGS4; B-score at 10 µM; hit rate 0.45% among 310,000; AID 463165; HEK293 M3R/RGS4 inducible, Fluo-4 calcium flux; stronger effect = higher value; triggered by carbachol at its EC20;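 active means B-score, a plate-corrected calcium signal, over three deviations above library mean, with baseline fluorescence within five deviations of library mean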;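 further: RGS4 expression induced by doxycycline in cells with stable M3 receptor; B-score is computed from the integrated fluorescence ratio over baseline after carbachol; higher B-score means a larger calcium signal and so more RGS4 inhibition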
Target sequence (P49798 whole entry, looked up): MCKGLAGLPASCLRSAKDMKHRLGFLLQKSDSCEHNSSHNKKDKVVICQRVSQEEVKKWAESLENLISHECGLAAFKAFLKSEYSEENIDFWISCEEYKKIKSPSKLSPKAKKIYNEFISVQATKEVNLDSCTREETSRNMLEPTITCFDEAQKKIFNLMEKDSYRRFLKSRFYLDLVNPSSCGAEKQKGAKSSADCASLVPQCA
MrgX1 PAM: allosterically activates human MrgX1 receptor signaling. Q96LB2. MrgX1-HEK293, Fluo-4 calcium flux, FDSS; stronger effect = higher value. hit rate 0.63% among 310,000. B-score at 10 µM;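 active means plate-corrected calcium response at least 3 library SD above typical, normal starting fluorescence, not activating the receptor alone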;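 further: compound read alongside a low EC10 to EC30 dose of BAM8-22 agonist; peak minus trough fluorescence over baseline measured at the second addition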
An asterisk follows results filed as active; i = inactive; · = no result given. Hits are enriched below; roughly 3.5% of the tested compounds scored in any of these assays.

SMILES	RGS4 act	MrgX1 antag	MrgX1 agonist	RGS4 inh	MrgX1 PAM
COc1cc(/C=C2/SC(=S)N(C)C2=O)ccc1OC(=O)c1ccco1	i	-5*	i	i	i
O=C(C1CCC(CNc2c(N3CCCCC3)c(=O)c2=O)CC1)N1CCN(c2ccccn2)CC1 (configuration not stated)	i	i	i	i	i
NC(=O)C1CCN(C(=O)c2ccc([N+](=O)[O-])cc2NC(=O)c2cccs2)CC1	i	i	i	i	i
O=C(OCc1nnc(-c2ccc(Br)cc2)o1)c1cncc(Br)c1	i	i	i	i	i
COc1ccc(CCn2c(=N)c(S(=O)(=O)c3ccccc3)cc3c(=O)n4ccccc4nc32)cc1	i	i	i	i	i
CCC(C)c1ccc(OCC(=O)Nc2ccc(CN3CCOCC3)cc2)cc1 (configuration not stated)	i	i	i	i	i
O=c1c(Cl)c(O)c2cccc3c4ccccc4n1c23	i	i	i	i	i
O=C(NC(=S)Nc1cccnc1Cl)c1ccc(Cl)cc1	i	i	i	i	9.5*
C/C(=N\Nc1ccc([N+](=O)[O-])cc1)c1ccc(O)cc1	i	-5.6*	i	i	i
CCOCCCNC(=O)c1ccc2c(=O)n(CCCOCC)c(=S)[nH]c2c1	i	i	i	i	13*
CCS(=O)(=O)N1CCN(c2ccc(S(=O)(=O)N3CCOCC3)cc2)CC1	i	i	i	i	i
Cc1ccc(CCNC(=O)CCS(=O)(=O)c2cc3c(cc2C)NC(=O)CO3)cc1	i	i	i	i	i
CCOC(=O)C1CCCN(C2=NC(=O)/C(=C/c3ccc(O)c(OCC)c3)S2)C1 (configuration not stated)	i	-4.5*	i	i	i
O=C(NCc1cc([N+](=O)[O-])ccc1O)c1cc(-c2ccncc2)nc2ccccc12	-9.1*	i	i	i	i
CCc1ccc2oc(=O)cc(CN3CCC(C)CC3)c2c1	i	i	29*	i	i
CN1CCN(CCCNC(=O)c2ccc(/C=C3\Oc4ccccc4N(Cc4ccccc4F)C3=O)cc2)CC1	-8.3*	i	i	i	i
CCCCOc1ccc(C(=O)CCN2CCOCC2)cc1	i	i	i	i	i
O=C1[C@@H]2C(c3cccnc3)=NO[C@@H]2C(=O)N1c1ccc2ccccc2c1	i	i	i	i	i
O=C(O)c1ccccc1SCC(=O)N1c2ccccc2Sc2ccccc21	i	i	i	i	i
CCn1c(=S)sc2c(=O)n(-c3ccccc3)c(SC)nc21	i	i	i	i	7.7*
CCc1nc(SCC(=O)N2CCCCCC2)c2c(=O)n(C)c(=O)n(C)c2n1	-7.7*	i	i	i	i
O=C(Nc1cccc(C(=O)N2CCCc3ccccc32)c1)c1ccccc1	i	i	i	i	i
CCn1nc(C)cc1C(=O)Sc1cccc(Br)c1	i	i	i	i	i
N/C(=N\OC(=O)c1cccs1)c1ccc(Cl)cc1	i	-5.8*	i	i	i
Cc1ccccc1-n1ncc2c1CC(C)(C)CC2NC(=O)c1cn[nH]c1C (configuration not stated)	i	i	i	i	i
SMILES	RGS4 act	MrgX1 antag	MrgX1 agonist	RGS4 inh	MrgX1 PAM
CC(C)(C)n1nnnc1C(c1cccnc1)N(Cc1ccccc1)Cc1cccs1 (configuration not stated)	i	-6*	i	i	i
O=C(CCNC(=O)Cn1ccc2ccccc2c1=O)NCc1ccccn1	i	i	i	i	i
COCCNC(=S)NNc1ccccc1[N+](=O)[O-]	i	-5.1*	i	i	i
CC(C)(O)C(=O)NNC(=S)NCc1ccco1	i	-5.4*	i	i	i
CCn1c(SCc2cccc(C(F)(F)F)c2)nnc1-c1ccco1	i	-6.4*	i	i	i
C/C(=N\NC(=O)C1CC1)c1ccc(Cl)c(Cl)c1	i	i	i	i	i
COC(=O)c1sc2cc([N+](=O)[O-])cc(SCC(C)C)c2c1N	i	-9.2*	i	i	i
CC(=O)N1N=C(c2ccccc2)CC1c1cn(Cc2ccccc2)c2ccccc12 (configuration not stated)	i	-4.6*	i	i	i
CCOc1ccc(CNC(=S)Nc2ccccc2)cc1Cl	i	i	i	i	i
COc1ccc(CN2CCC(CO)(Cc3ccccc3C(F)(F)F)CC2)c(F)c1	-7.1*	i	i	i	i
Cc1csc(NC(=O)C2=NN(c3ccccc3)C(=O)CC2)n1	i	i	i	i	i
O=C(OCn1ncc(Cl)c(Cl)c1=O)c1ccc(F)cc1	i	i	i	i	i
CCC(CC)C(=O)NCc1ccc(OC)cc1	i	i	i	i	i
CCOc1ccc(NC(=O)CSc2nnc(CCNC(=O)c3ccc(OC)cc3)n2C)cc1	i	-6.3*	i	i	i
CC(=O)NC(Cc1cccc(C)c1)C(=O)NC1CCN(c2ncccc2[N+](=O)[O-])CC1 (configuration not stated)	i	-4.7*	i	i	i
Nc1ccc([N+](=O)[O-])cc1C(=O)NNC(=O)c1ccco1	i	i	i	i	i
COc1cc(/C=C/C(=O)OCC(=O)N2CCCc3ccccc32)ccc1OC(F)F	i	i	i	i	i
O=C(/C=C/c1cccs1)NC(=S)NNC(=O)Cc1cccs1	i	i	48*	i	i
CC(NC(=O)C(NS(=O)(=O)c1cccc2nsnc12)C(C)C)c1ccccc1 (configuration not stated)	i	i	i	i	i
C#CCOCCOCCOCCNc1nc(N2CCN(C(=O)CCCCCCCCCCNC(=O)[C@@H](CCC(=O)O)n3cc(CCCCCN)nn3)CC2)nc(N2CCN(C(=O)CCCCCCCCCCNC(=O)[C@H](CO)n3cc(CCCCCN)nn3)CC2)n1	·	i	i	·	i
C[C@H](/C=C/[C@@]1(O)[C@H](C)C[C@H](O)CC1(C)C)O[C@@H]1O[C@H](CO)[C@@H](O)[C@H](O)[C@H]1O	i	i	i	i	i
CSCC[C@H](NC(=O)[C@@H]1Cc2ccccc2CN1)C(=O)NC(C)c1ccccc1 (some centres not stated)	i	i	i	i	i
CCCCn1c(-c2ccc([N+](=O)[O-])cc2)n[nH]c1=S	-10*	i	i	i	i
CN(C(=O)COc1ccc(Cl)cc1Cl)C1(C)CCS(=O)(=O)C1 (configuration not stated)	i	i	i	i	i
